Columns and labels:
H. pylori ATCC 43504 = assay: H. pylori IC50 dose response; assay type: cell-based; conditions: Helicobacter pylori, ATCC43504, read-out: H. pylori ATCC 43504 pIC50 (converted)
H. pylori [1] = assay: H. pylori IC50 of high-throughput screening hits; assay type: cell-based; conditions: Helicobacter pylori, read-out: H. pylori IC50
H. pylori SS1 = assay: H. pylori IC50 dose response; assay type: cell-based; conditions: Helicobacter pylori, SS1, read-out: H. pylori SS1 pIC50 (converted)
Cytotoxicity assay = assay type: cell-based; conditions: human, FaDu cells
Method in brief: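 FaDu cells, maintained per ATCC protocols, were seeded in EMEM with 10% FBS at 3 x 10^5 cells/ml and grown 24 h at 37°C, 5% CO2. Medium was replaced with two-fold serial dilutions of test compound in fresh medium for 72 h, then with FBS-free EMEM plus resazurin (final 0.15 mM) for 3-5 h. Fluorescence read at ex 540/em 590 nm. IC50 fitted from percent inhibition versus growth controls, converted to pIC50, and reported as mean ± S.E.M.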

H. pylori [2] = conditions: cited from earlier work

Work on `OCCCNc1ncnc2sc(-c3ccccc3)cc12` [Compound 1, 3-((6-phenylthieno[2,3-d]pyrimidin-4-yl)amino)propan-1-ol] yielded an IC50 (H. pylori ATCC 43504) of 1580 nM, an IC50 (H. pylori [1]) of 1550 nM and an IC50 (H. pylori SS1) of 1580 nM. The IC50 at 72 h (Cytotoxicity assay) was 126000 nM.
In the case of `CC[C@H]1OC(=O)[C@H](C)[C@@H](O[C@H]2C[C@@](C)(OC)[C@@H](O)[C@H](C)O2)[C@H](C)[C@@H](O[C@@H]2O[C@H](C)C[C@H](N(C)C)[C@H]2O)[C@](C)(OC)C[C@@H](C)C(=O)[C@H](C)[C@@H](O)[C@]1(C)O` [clarithromycin], the “H. pylori minimum inhibitory concentration (MIC)” value (H. pylori [2]) is listed as 8 ng/mL.
